Tests used:
Rattus norvegicus = assay: Compound was tested for selectivity in a challenge spontaneously hypertensive rat (SHR) model using an ascending iv dose paradigm
[1] = molecular target: T1, Alpha-2B adrenergic receptor (Rattus norvegicus, UniProt P19328); assay: Binding affinity against rat Alpha-2B adrenergic receptor using [3H]rauwolscine as radioligand
T1 sequence (P19328 whole entry): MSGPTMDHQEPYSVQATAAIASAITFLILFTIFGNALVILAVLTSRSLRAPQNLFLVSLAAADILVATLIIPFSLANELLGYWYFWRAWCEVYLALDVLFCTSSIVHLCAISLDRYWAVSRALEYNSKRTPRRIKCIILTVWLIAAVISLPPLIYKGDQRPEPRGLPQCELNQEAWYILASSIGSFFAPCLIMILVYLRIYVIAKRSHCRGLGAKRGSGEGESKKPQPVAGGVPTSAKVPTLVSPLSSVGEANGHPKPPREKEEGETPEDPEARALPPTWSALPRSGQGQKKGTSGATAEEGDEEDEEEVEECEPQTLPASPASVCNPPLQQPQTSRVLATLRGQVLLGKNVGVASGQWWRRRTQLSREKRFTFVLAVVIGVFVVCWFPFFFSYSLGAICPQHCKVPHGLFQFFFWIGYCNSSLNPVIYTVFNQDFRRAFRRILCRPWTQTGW

[2] = molecular target: T2, Alpha-2A adrenergic receptor (Homo sapiens, UniProt P08913); assay: Binding affinity against human adrenergic receptor subtype Alpha-2A adrenergic receptor using [3H]rauwolscine as radioligand
T2 sequence (P08913 whole entry): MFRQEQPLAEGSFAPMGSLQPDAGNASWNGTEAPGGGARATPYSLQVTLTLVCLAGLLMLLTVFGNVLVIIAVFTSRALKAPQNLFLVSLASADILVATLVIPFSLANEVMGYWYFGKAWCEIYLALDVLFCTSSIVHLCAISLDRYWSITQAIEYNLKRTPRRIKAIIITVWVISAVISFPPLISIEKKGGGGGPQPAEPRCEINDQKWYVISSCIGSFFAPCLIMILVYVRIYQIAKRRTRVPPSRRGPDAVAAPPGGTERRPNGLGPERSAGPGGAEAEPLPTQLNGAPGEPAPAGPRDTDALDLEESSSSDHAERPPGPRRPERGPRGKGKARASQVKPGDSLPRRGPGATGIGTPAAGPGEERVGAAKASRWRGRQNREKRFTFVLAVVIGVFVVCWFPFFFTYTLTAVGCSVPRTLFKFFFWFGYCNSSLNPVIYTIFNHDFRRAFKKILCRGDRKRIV

[3] = molecular target: T3, Alpha-1D adrenergic receptor (Homo sapiens, UniProt P25100); assay: Binding affinity against human adrenergic receptor subtype Alpha-1D adrenergic receptor using [3H]prazosin as radioligand
T3 sequence (P25100 whole entry): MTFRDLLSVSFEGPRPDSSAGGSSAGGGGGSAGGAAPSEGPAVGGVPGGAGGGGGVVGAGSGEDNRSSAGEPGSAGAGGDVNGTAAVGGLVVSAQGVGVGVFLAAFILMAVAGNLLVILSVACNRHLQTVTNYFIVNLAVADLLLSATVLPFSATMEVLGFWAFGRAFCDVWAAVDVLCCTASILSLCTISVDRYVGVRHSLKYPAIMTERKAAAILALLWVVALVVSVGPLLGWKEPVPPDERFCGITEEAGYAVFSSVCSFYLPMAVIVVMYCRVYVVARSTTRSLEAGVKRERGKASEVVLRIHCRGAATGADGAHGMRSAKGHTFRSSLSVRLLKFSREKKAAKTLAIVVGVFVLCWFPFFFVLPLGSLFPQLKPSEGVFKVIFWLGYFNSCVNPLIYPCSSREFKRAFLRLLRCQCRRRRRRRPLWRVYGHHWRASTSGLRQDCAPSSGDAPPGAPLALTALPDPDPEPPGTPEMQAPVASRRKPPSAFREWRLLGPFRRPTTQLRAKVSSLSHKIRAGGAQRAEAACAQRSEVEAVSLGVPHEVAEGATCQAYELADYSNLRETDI

[4] = molecular target: T4, Alpha-2C adrenergic receptor (Homo sapiens, UniProt P18825); assay: Binding affinity against human Alpha-2C adrenergic receptor using [3H]rauwolscine as radioligand
T4 sequence (P18825 whole entry): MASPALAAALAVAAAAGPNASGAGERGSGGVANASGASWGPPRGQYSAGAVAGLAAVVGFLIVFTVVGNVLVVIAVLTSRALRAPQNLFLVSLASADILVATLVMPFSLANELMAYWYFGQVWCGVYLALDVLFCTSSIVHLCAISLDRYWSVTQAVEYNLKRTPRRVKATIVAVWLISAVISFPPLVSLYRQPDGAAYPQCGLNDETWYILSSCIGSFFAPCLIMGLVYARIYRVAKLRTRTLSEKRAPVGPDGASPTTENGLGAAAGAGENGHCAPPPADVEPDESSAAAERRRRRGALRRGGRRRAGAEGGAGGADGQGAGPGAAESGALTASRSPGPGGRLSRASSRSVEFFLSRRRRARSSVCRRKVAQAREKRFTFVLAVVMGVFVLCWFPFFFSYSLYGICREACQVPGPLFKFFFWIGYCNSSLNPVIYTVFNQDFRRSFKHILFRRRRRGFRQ

[5] = molecular target: T5, Alpha-1B adrenergic receptor (Homo sapiens, UniProt P35368); assay: Binding affinity against human adrenergic receptor subtype Alpha-1B adrenergic receptor using [3H]prazosin as radioligand
T5 sequence (P35368 whole entry): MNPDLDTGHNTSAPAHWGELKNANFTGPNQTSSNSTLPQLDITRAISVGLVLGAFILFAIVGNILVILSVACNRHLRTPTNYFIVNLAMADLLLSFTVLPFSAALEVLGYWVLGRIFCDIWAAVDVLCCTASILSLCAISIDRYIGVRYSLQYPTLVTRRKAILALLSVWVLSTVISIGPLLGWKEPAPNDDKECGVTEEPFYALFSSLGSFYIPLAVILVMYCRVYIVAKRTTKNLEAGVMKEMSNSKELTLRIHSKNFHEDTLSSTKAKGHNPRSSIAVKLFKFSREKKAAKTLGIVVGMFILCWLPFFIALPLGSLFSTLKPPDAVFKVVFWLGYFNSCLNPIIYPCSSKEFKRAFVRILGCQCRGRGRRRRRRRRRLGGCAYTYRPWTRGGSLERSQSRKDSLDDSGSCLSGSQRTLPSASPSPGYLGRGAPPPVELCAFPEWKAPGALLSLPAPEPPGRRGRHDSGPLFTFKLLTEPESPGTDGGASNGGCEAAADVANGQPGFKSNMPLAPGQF

[6] = molecular target: T6, Alpha-1B adrenergic receptor (Rattus norvegicus, UniProt P15823); assay: In vitro antagonism against Alpha-1B adrenergic receptor using phenylephrine (PE) challenge in rat spleen; format: functional, tissue-based; conditions: read-out: pA2 (converted)
T6 sequence (P15823 whole entry): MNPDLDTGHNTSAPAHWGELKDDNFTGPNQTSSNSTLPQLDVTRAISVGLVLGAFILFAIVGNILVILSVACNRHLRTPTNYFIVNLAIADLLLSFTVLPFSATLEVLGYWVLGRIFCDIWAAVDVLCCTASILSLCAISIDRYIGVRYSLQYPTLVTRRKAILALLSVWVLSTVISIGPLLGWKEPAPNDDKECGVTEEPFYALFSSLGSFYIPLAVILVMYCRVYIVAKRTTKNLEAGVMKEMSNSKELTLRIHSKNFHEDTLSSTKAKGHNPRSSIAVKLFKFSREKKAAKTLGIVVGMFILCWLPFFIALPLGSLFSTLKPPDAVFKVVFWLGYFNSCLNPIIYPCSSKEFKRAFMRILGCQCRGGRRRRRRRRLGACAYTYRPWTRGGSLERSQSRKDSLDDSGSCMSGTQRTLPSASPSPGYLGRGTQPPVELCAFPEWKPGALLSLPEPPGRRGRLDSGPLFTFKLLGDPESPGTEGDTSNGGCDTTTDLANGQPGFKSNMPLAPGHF
Summary of the method: (§1)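 Agonist concentration-response curves were run on the isolated tissue, then repeated in the presence of increasing concentrations of antagonist. pA2 was obtained by Schild analysis.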

[7] = molecular target: Beta-2 adrenergic receptor (Homo sapiens, UniProt P07550); assay: Binding affinity against adrenergic receptor subtype Beta-2 adrenergic receptor using [3H]DHA as radioligand
Beta-2 adrenergic receptor, sequence (P07550 whole entry): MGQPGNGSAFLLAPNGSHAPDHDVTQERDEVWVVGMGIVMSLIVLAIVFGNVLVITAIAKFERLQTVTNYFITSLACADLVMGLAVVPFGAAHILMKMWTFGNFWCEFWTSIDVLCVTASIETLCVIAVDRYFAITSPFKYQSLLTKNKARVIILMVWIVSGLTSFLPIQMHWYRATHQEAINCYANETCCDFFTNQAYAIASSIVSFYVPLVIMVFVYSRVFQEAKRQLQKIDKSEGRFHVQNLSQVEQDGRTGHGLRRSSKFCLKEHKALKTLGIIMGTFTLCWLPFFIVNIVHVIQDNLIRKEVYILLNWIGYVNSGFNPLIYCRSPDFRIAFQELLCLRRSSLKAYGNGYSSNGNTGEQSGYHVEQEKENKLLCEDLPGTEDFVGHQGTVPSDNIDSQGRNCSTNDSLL

[8] = molecular target: Beta-1 adrenergic receptor (Homo sapiens, UniProt P08588); assay: Binding affinity against Beta-1 adrenergic receptor using [3H]DHA as radioligand
Beta-1 adrenergic receptor, sequence (P08588 whole entry): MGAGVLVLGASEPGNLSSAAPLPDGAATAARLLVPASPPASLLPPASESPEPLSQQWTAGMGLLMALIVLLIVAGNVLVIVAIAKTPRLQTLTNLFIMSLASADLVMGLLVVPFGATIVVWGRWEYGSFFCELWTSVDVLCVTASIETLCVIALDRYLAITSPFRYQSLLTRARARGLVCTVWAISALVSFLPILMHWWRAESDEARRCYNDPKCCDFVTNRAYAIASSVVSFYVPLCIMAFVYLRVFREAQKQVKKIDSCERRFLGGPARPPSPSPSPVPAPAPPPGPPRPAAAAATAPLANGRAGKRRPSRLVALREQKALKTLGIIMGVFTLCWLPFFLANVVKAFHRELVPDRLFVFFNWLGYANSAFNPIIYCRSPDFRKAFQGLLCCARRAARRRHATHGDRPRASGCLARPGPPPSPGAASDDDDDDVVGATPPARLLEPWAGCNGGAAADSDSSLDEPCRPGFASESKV

D(1A) dopamine receptor = D(1A) dopamine receptor (Mus musculus, UniProt Q61616); assay: Binding affinity against Dopamine receptor D1 using [3H]SCH-23390 as radioligand
D(1A) dopamine receptor, sequence (Q61616 whole entry): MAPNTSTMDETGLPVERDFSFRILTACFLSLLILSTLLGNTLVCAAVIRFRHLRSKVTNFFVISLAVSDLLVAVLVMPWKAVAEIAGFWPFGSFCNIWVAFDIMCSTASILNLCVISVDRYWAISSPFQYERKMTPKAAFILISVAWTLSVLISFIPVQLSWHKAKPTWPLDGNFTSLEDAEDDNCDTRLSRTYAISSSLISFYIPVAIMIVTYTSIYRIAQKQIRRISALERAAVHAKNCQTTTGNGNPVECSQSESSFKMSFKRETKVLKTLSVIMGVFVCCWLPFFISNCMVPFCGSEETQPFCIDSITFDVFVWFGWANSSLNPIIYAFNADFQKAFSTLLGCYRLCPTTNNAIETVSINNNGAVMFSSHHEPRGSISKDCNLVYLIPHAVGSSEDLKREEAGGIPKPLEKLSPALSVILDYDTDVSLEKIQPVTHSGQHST

D(2) dopamine receptor = D(2) dopamine receptor (Homo sapiens, UniProt P14416); assay: Binding affinity against Dopamine receptor D2 using [3H]spiroperidol as radioligand
D(2) dopamine receptor, sequence (P14416 whole entry): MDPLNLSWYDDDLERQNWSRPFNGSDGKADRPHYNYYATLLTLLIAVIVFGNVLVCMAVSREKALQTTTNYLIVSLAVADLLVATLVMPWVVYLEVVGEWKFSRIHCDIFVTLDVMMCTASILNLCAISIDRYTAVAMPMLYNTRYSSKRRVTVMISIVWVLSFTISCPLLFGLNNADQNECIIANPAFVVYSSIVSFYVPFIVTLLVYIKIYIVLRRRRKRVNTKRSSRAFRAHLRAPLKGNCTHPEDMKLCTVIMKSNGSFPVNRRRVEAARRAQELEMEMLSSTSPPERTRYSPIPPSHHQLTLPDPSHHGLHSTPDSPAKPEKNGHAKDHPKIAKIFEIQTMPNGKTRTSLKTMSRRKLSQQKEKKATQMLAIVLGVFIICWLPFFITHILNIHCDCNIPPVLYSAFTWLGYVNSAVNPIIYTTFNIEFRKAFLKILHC

[9] = molecular target: T7, Alpha-1D adrenergic receptor (Rattus norvegicus, UniProt P23944); assay: In vitro antagonism against Alpha-1D adrenergic receptor using phenylephrine (PE) challenge in rat aorta; format: functional, tissue-based; conditions: read-out: pA2 (converted)
T7 sequence (P23944 whole entry): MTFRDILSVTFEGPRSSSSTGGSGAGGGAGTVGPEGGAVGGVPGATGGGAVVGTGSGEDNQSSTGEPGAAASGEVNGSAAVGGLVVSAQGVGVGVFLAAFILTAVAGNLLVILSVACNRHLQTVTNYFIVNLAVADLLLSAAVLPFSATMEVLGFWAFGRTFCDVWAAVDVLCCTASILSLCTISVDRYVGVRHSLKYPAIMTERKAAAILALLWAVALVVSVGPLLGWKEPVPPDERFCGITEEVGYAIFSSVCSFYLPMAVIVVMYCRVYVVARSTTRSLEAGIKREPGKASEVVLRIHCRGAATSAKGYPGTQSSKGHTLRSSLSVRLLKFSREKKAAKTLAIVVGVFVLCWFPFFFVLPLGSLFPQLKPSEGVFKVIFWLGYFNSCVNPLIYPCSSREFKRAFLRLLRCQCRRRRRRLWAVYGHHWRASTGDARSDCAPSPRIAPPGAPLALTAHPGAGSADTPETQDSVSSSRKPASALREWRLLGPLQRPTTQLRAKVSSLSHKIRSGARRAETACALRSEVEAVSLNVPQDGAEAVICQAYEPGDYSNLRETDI
Summary of the method: as §1

[10] = molecular target: 5-hydroxytryptamine receptor 2A (Bos taurus, UniProt Q75Z89); assay: Binding affinity against 5-hydroxytryptamine 2 receptor using [3H]ketanserin as radioligand
5-hydroxytryptamine receptor 2A, sequence (Q75Z89 whole entry): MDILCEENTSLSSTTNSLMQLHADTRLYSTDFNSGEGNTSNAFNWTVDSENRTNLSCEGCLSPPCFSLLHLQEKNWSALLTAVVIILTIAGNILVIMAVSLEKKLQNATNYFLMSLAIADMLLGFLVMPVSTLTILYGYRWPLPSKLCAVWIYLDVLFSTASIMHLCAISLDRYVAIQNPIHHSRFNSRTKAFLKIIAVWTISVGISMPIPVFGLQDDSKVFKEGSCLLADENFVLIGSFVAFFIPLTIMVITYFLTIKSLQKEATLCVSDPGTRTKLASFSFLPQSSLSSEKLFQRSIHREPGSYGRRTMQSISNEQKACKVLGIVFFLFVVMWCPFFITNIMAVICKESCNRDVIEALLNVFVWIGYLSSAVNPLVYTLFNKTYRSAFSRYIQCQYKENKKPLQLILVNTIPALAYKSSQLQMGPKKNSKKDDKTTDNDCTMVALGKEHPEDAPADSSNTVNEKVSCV

[11] = molecular target: T8, 5-hydroxytryptamine receptor 1F (Rattus norvegicus, UniProt P30940); assay: Binding affinity against 5-hydroxytryptamine 1 receptor using [3H]5-HT as radioligand
T8 sequence (P30940 whole entry): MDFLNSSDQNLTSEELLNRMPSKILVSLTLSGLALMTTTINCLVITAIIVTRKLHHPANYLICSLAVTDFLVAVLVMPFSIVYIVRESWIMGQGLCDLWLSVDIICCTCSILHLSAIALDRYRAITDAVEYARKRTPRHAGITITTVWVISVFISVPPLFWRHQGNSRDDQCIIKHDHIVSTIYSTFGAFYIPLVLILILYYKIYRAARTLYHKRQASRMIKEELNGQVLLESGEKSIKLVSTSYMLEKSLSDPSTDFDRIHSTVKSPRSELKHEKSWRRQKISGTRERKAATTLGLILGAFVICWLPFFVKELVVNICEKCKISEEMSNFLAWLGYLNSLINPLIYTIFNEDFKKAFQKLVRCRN

| Ki [1] [nM] | Ki [2] [nM] | Ki [3] [nM] | Ki [4] [nM] | Ki [5] [nM] | Kb [6] [nM] | Ki [7] [nM] | Ki [8] [nM] | Ki (D(1A) dopamine receptor) [nM] | Ki (D(2) dopamine receptor) [nM] | Kb [9] [nM] | Ki [10] [nM] | Ki [11] [nM] | Compound | pED50 (Rattus norvegicus) |
| --- | --- | --- | --- | --- | --- | --- | --- | --- | --- | --- | --- | --- | --- | --- |
| 7.7 | 1500 | 0.85 | – | – | – | – | – | – | – | – | – | – | COc1cc2nc(N3CCN(C(=O)C4CCCO4)CC3)nc(N)c2cc1OC (stereo not given) [TERAZOSIN] | 6.64 |
| 6.8 | 13.4 | 0.058 | 7.9 | 0.61 | 0.204 | – | – | – | – | – | – | – | CCOc1ccccc1OCCN[C@H](C)Cc1ccc(OC)c(S(N)(=O)=O)c1 [TAMSULOSIN] | 7.33 |
| 13.1 | 94.9 | 0.97 | 16.6 | 6.95 | 12.9 | 3870 | 10600 | 717 | 19.7 | 0.776 | 83 | 3380 | COc1cccc2c1CC[C@H]1CN(CCn3c(=O)[nH]c4c(sc5cccnc54)c3=O)C[C@@H]21 | 5.33 |

Source: ChEMBL document CHEMBL1130166, “Synthesis and pharmacological characterization of 3-[2-((3aR,9bR)-cis-6-methoxy-2,3,3a,4,5,9b-hexahydro-1H-benz[e] isoindol-2-yl)ethyl]pyrido-[3',4':4,5]thieno[3,2-d]pyrimidine-2,4 (1H,3H)-dione (A-131701): a uroselective alpha 1A adrenoceptor antagonist for the symptomatic treatment of benign …” (J Med Chem, 1997)
